Measured values: ChEMBL document CHEMBL1250461, “Synthesis, binding and bioactivity of gamma-methylene gamma-lactam ecdysone receptor ligands: advantages of QSAR models for flexible receptors” (Bioorg Med Chem, 2010)

Test: Binding affinity to Bovicola ovis recombinant ecdysone receptor ligand binding domain after 3 hrs by fluorescence polarization assay
In short: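 B. ovis EcR_DEF/USP_DEF LBD heterodimer, co-expressed from baculovirus and purified by IMAC (2.51 mg/mL final). Competes with 36 nM fluorescein–inokosterone A conjugate in 50 mM sodium phosphate, 100 mM NaCl, pH 7.4 with 0.5 mg/mL BSA and 3% v/v DMSO. Compound range 3 nM–3 mM final. Incubated overnight at 4 °C, then 3 h at room temperature before polarisation (mP) read. Triplicate; IC50 from mean.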

SMILES	IC50 [µM]
C=C1C(C)=C(C#N)C(=O)N1c1cc(Cl)c(Cl)cc1Cl	7
C=C1C(C)=C(C#N)C(=O)N1c1c(C)cc(Cl)cc1Cl	55
C=C1C(C)=C(C#N)C(=O)N1c1c(C)cc(Cl)cc1C	48
C=C1C(C)=C(C#N)C(=O)N1c1c(C)cc(C)cc1C	68
C=C1C(CC)=C(C#N)C(=O)N1c1cccc(Cl)c1Cl	17.5
C=C1C(CC)=C(C#N)C(=O)N1c1cccc(Cl)c1C	15
C=C1C(CC)=C(C#N)C(=O)N1c1c(C)cccc1CC	80
C=C1C(CC)=C(C#N)C(=O)N1c1c(Cl)cc(Cl)cc1Cl	160
C=C1C(C)=C(C#N)C(=O)N1c1ccccc1Cl	55
C=C1C(C)=C(C#N)C(=O)N1c1ccccc1Br	37.5
C=C1C(C)=C(C#N)C(=O)N1c1ccccc1C	80
C=C1C(C)=C(C#N)C(=O)N1c1ccccc1C(C)C	22.5
C=C1C(C)=C(C#N)C(=O)N1c1ccccc1C(C)(C)C	17.5
C=C1C(C)=C(C#N)C(=O)N1c1ccccc1OC	11
C=C1C(C)=C(C#N)C(=O)N1c1ccccc1OCC	350
C=C1C(C)=C(C#N)C(=O)N1c1cccc(Cl)c1	19
C=C1C(C)=C(C#N)C(=O)N1c1cccc(SC)c1	25
C=C1C(C)=C(C#N)C(=O)N1c1cccc(C(F)(F)F)c1	22
C=C1C(C)=C(C#N)C(=O)N1c1ccc(N(C)C)cc1	150
C=C1C(C)=C(C#N)C(=O)N1c1ccc(NC(C)=O)cc1	575
C=C1C(C)=C(C#N)C(=O)N1c1cccc(Cl)c1Cl	22.5
C=C1C(C)=C(C#N)C(=O)N1c1ccc(F)cc1F	90
C=C1C(C)=C(C#N)C(=O)N1c1ccc(OC)cc1OC	150
C=C1C(C)=C(C#N)C(=O)N1c1cc(Cl)ccc1Cl	12.5
C=C1C(C)=C(C#N)C(=O)N1c1cc(Cl)ccc1O	92.5

SMILES	IC50 [µM]
C=C1C(C)=C(C#N)C(=O)N1c1cc(Cl)ccc1OC	650
C=C1C(C)=C(C#N)C(=O)N1c1c(C)cccc1[N+](=O)[O-]	160
C=C1C(C)=C(C#N)C(=O)N1c1ccc(F)c([N+](=O)[O-])c1	20
C=C1C(C)=C(C#N)C(=O)N1c1ccc2c(c1)OCO2	67.5
C=C1C(C)=C(C#N)C(=O)N1c1ccc(Cl)c(Cl)c1Cl	15
C=C1C(C)=C(C#N)C(=O)N1c1ccccc1-c1ccccc1	25
C=C1C(C)=C(C#N)C(=O)N1c1ccccc1OC(F)(F)F	45
C=C1C(C)=C(C#N)C(=O)N1c1ccccc1Oc1ccccc1	25
C=C1C(C)=C(C#N)C(=O)N1c1ccccc1Cc1ccccc1	22.5
C=C1C(C)=C(C#N)C(=O)N1c1cccc(Oc2ccccc2)c1	18
C=C1C(C)=C(C#N)C(=O)N1c1ccc(-c2ccccc2)cc1	35
C=C1C(C)=C(C#N)C(=O)N1c1ccc(N(C)C(C)=O)cc1	400
C=C1C(C)=C(C#N)C(=O)N1c1cc(C(F)(F)F)ccc1C(F)(F)F	4.5
C=C1C(C)=C(C#N)C(=O)N1c1cc([N+](=O)[O-])ccc1OC	55
C=C1C(C)=C(C#N)C(=O)N1c1cc(Cl)ccc1OC(=O)CC	55
C=C1C(C)=C(C#N)C(=O)N1c1c(C)cccc1C(C)(C)C	160
C=C1C(C)=C(C#N)C(=O)N1c1c(CC)cccc1C(C)(C)C	150
C=C1C(C)=C(C#N)C(=O)N1c1c(C)cc(Cl)cc1C(C)C	20
C=C1C(C)=C(C#N)C(=O)N1c1c(C)cc(C)cc1C(F)(C(F)(F)F)C(F)(F)F	160
C=C1C(CC)=C(C#N)C(=O)N1c1ccccc1C(C)(C)C	40
C=C1C(CC)=C(C#N)C(=O)N1c1ccccc1OC(F)(F)F	26
C=C1C(CC)=C(C#N)C(=O)N1c1c(C)cccc1C(C)C	45
C=C1C(CCC)=C(C#N)C(=O)N1c1c(C)cccc1CC	48
C=C1C(CCC)=C(C#N)C(=O)N1c1c(C)cccc1C(C)C	10.5
